Screening data (PubChem)
CHO-K1 Ca PAM – M1 PAM counterscreen hit in parental CHO-K1 cells. ATP EC20, Fluo-8 calcium fluorescence; 0% at ATP EC20, 100% at ATP max. AID 602247. actives 0.02% (n = 360,000). activation, % at 3 µM;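 active = activation above the run cutoff, the mean activation of all test compounds plus 3 SD, cut at about 40% in these data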;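 also: peak over basal fluorescence ratio in a 140 s read after ATP addition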
OX1R antag-1 – blocks the human orexin 1 receptor; CHO/OX1R cells, Fluo-8 calcium fluorescence, orexin A; inhibition, % at 5 µM; actives 0.43% (n = 330,000); AID 434989;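 active = inhibition above its plate's threshold, mean inhibition of all tested compounds on the plate plus 3 SD, cut at about 37% in these data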;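 also: 0% = orexin A challenge wells and 100% = SB-334867-A antagonist wells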
Target sequence (O43613 whole entry, looked up): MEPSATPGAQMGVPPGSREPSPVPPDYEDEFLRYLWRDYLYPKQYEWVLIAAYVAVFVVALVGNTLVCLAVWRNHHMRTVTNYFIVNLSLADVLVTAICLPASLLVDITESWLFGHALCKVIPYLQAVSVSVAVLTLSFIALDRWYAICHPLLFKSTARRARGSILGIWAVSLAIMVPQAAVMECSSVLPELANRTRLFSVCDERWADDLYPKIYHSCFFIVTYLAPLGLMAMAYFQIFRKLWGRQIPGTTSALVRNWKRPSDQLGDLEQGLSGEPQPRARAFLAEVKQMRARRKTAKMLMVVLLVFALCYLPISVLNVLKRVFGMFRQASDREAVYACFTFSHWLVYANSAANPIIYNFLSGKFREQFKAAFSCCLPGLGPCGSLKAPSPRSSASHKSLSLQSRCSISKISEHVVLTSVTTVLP
CHO-K1 Ca ag – nonselective activator or artifact in parental CHO-K1 cells; Fluo-8 calcium fluorescence; scaled to maximal ATP response, vehicle zero; activation, % at 3 µM; actives 0.48% (n = 360,000); AID 602248; in the data active = activation above about 15%;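 also: untransfected CHO-K1 host cells lacking M1 receptor as counterscreen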
CHO parental Ca – counter-screen: ATP calcium response change in parental CHO cells; parental CHO-K1, ATP-induced calcium, Fluo-8 fluorescence; inhibition, % at 5.6 µM; actives 0.63% (n = 330,000); AID 463079;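 active = inhibition above that plate's mean sample inhibition plus 3 SD, cut at about 26% in these data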;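 also: 0% = ATP-challenged DMSO wells and 100% = DMSO wells without ATP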
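Measured by: calcium-sensitive Fluo-8 fluorescence / Test system: CHO parental line / Controls: ATP-challenged DMSO wells low, unchallenged DMSO wells high / Measure: % inhibition / Compound: single nominal dose of 5.6 µM per compound / Replicates: single well per compound, no replicates / Reagent: ATP as calcium-mobilizing challenge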
CHO-K1 Ca antag – counter-screen for M1 antagonists: effect in parental CHO-K1 cells; actives 0.6% (n = 360,000); ATP-induced calcium, Fluo-8 fluorescence; inhibition, % at 3 µM;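 active = inhibition above a per-plate cutoff, the plate's mean sample inhibition plus 3 SD, cut at about 24% in these data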;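 also: 0% = DMSO plus EC80 ATP and 100% = DMSO alone without ATP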
OX1R antag-2 – blocks the human orexin 1 receptor | actives 1.8% (n = 330,000) | OX1R-expressing cells, FRET antagonist read-out | AID 485270 | O43613 | inhibition, % at 6.6 µM; in the data active = inhibition mostly above about 38%, no sharp cut-off; inactive = mostly below about 40%;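 also: 0% = agonist challenge alone and 100% = reference antagonist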
OX1R HTRF confirm – OX1R (human) antagonism, HTRF confirmed. OX1R-expressing cells, HTRF antagonist assay. actives 49% (n = 1,800). shares compounds with OX1R antag-2. inhibition, % at 6.6 µM; in the data active = inhibition above about 55%;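 also: CHO cells expressing OX1R stimulated with orexin A at about EC80; 0% = agonist challenge alone and 100% = reference antagonist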
CHO-K1 HTRF – signal in parental CHO-K1 cells, OX1R antagonist counter-screen; shares compounds with OX1R antag-2; HTRF counterscreen; inhibition, % at 6.6 µM; actives 48% (n = 1,800); AID 493232; in the data active = inhibition above about 17%;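 also: 0% = agonist challenge with vehicle and 100% = vehicle alone without agonist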
* = called active by the depositor; x = no result shown; + = active, no number. A selection: hits, their analogues and other compounds. The true share with any hit is near 2.9%.

SMILES	CHO-K1 Ca PAM	OX1R antag-1	CHO-K1 Ca ag	CHO parental Ca	CHO-K1 Ca antag	OX1R antag-2	OX1R HTRF confirm	CHO-K1 HTRF
CCNC(=O)C1(C)CCN(C(=O)c2cc(OC)c(OC)c(OC)c2)C1 (stereo not drawn)	24	x	1	x	-12	x	x	x
Cc1cccn2cc(-c3cccc(NC(=O)c4cccs4)c3)nc12	-1	-4	2	-24	4	111*	93*	-1
COc1ccc(SCCCn2c(=O)c3c(ncn3C)n(C)c2=O)cc1	-7	-7	5	2	-3	26	x	x
CCC1(c2ccc(F)cc2)NC(=O)N(CC(=O)N2CCN(S(=O)(=O)c3ccc(C)cc3C)CC2)C1=O (stereo not drawn)	13	x	3	x	-12	x	x	x
CC(=O)Oc1cccc2c1C(=O)c1c(OC(C)=O)cc(C(=O)O)cc1C2=O	9	-7	2	5	6	95*	56*	112*
Cc1ccc(-n2c3nc(=O)[nH]c(=O)c-3cc3cc([N+](=O)[O-])ccc32)cc1	17	-6	0	-12	-10	84*	56*	65*
Cc1cc(OCC(=O)Nc2ccc(N3CCN(C(=O)c4ccco4)CC3)cc2)cc(C)c1Cl	6	-5	2	-13	-9	5	x	x
CN(C(=O)COC(=O)CSc1ccc(C(N)=O)cc1[N+](=O)[O-])C1CCS(=O)(=O)C1 (stereo not drawn)	8	7	1	13	-7	77*	44	69*
CCOc1ccc(N(CC(=O)N/N=C/c2cc([N+](=O)[O-])ccc2Cl)S(C)(=O)=O)cc1	15	13	0	0	-9	81*	22	7
Cc1cc(C)nc(NC(=O)C2c3ccccc3Oc3ccccc32)n1	16	-32	0	-21	-8	-6	x	x
COc1ccc([C@@H]2CC=C(C(=O)O)[C@H](c3cccc(Cl)c3)N2S(=O)(=O)c2ccccc2C)cc1	13	14	0	-19	-12	88*	91*	0
CCn1c2ccccc2c2cc(NC(=O)CNCc3ccccc3OC)ccc21	10	-20	9	-5	-6	20	x	x
CN1CCN(Cc2c(O)ccc3cc(-c4ccccn4)c(=O)oc23)CC1	22	-16	3	-22	0	81*	49	33*
O=C(COc1ncnc2cc([N+](=O)[O-])ccc12)NCCc1ccc(Cl)cc1	13	-18	6	-21	-19	18	x	x
C=CCNC(=S)Nc1cccc2ccccc12	22	-3	0	-7	-22	5	x	x
CC(NS(=O)(=O)c1ccc([N+](=O)[O-])cc1)C(=O)NN (stereo not drawn)	22	-14	1	-6	-13	85*	28	48*
CC(=O)c1nnn(-c2ccc([N+](=O)[O-])cc2)c1C	0	-11	0	-4	-9	123*	42	59*
CCOc1ccccc1C(=O)NCC(=O)N1CCC(C)CC1	11	-17	0	-12	-4	2	x	x
CC(=O)NC1=C(NC2CCS(=O)(=O)C2)C(=O)c2ccccc2C1=O (stereo not drawn)	14	-4	1	-7	-4	141*	69*	94*
CSc1nnc2c3cc(F)ccc3n(C)c2n1	20	-19	0	2	-10	19	x	x
CC(C)(C)n1[nH]c2c3c(ccc2c1=O)C(=O)c1ccccc1C3=O	13	-31	0	-10	-19	129*	46	43*
CC(C)CNC(=O)c1ccc(-c2ccc(F)c(F)c2)c2ccoc12	8	x	0	x	-6	x	x	x
N#Cc1c(=O)c2nc(NCCCO)ncc2n2c(=O)c3ccccc3[nH]c12	-5	-14	-1	7	9	19	x	x
NC(=O)C1CCN(C2=C(NS(=O)(=O)c3ccc(Cl)cc3)C(=O)c3ccccc3C2=O)CC1	16	-34	2	-7	-8	179*	53	57*
O=C(O)c1ccc2nc3c(nc2c1)-c1ccccc1C3=O	17	10	0	-9	-11	+	64*	84*
SMILES	CHO-K1 Ca PAM	OX1R antag-1	CHO-K1 Ca ag	CHO parental Ca	CHO-K1 Ca antag	OX1R antag-2	OX1R HTRF confirm	CHO-K1 HTRF
C/C(=N\Nc1ccc([N+](=O)[O-])cc1)c1ccc(C#N)cc1	7	-4	0	14	0	18	x	x
CCOC(=O)Cn1cc(C#N)c(=O)[nH]c1=O	-3	-22	0	-2	-3	8	x	x
NC(=O)CC(NC(=O)Cc1cccc2ccccc12)c1ccc(NCCN2CCCC2)c([N+](=O)[O-])c1 (stereo not drawn)	13	-6	0	-8	-12	84*	22	13
O=C(CSC1=NS(=O)(=O)c2cc(F)ccc2N1)NCCc1ccccc1	7	-7	0	-1	2	15	x	x
Cc1c(CCOC(=O)c2cc([N+](=O)[O-])cc([N+](=O)[O-])c2)sc[n+]1CCCCS(=O)(=O)[O-]	8	-4	1	-2	-13	174*	72*	85*
COC(=O)C1CCN(C2=C(NS(=O)(=O)c3ccc(Cl)cc3)C(=O)c3ccccc3C2=O)CC1	6	-27	0	-8	-3	98*	46	59*
COc1ccc(NC2=C(NC(C)=O)C(=O)c3ccccc3C2=O)cc1	12	-15	0	-11	-5	97*	78*	96*
Cc1ccc(C(=O)Nn2cnnc2)cc1S(=O)(=O)N1CCOCC1	-13	-5	0	-2	3	86*	13	-7
CN(C)CCOC(=O)c1ccc2c(c1)S(=O)(=O)c1ccccc1C2=O	20	0	1	-6	-19	108*	53	58*
COc1cccc(C(=O)NC2CCNCC2)c1	9	0	0	11	8	31	x	x
COc1ccc(C(=O)COC(=O)c2cc(S(=O)(=O)NCc3ccccc3)ccc2O)cc1	2	-7	1	-9	-4	17	x	x
CCC(=O)NC1=C(Nc2ccc(N)cc2)C(=O)c2ccccc2C1=O	-2	-18	0	-18	0	82*	71*	121*
COC(=O)C1CCN(C(=O)c2cc(-c3ccco3)nc3ccccc23)CC1	-11	-26	2	-14	-13	6	x	x
CC1CCCCN1C(=O)Cn1cnc2cc([N+](=O)[O-])ccc2c1=O (stereo not drawn)	-3	-10	-1	-13	7	123*	81*	86*
CCc1nc(Nc2ccc(OC)cc2OC)c2oc3ccccc3c2n1	10	-51	0	-18	-12	14	x	x
N#Cc1cc2c(=O)n3ccccc3nc2n(CCCn2ccnc2)c1=N	-9	-22	0	-4	9	82*	48	68*
COc1ccc(CC(=O)NC2CCS(=O)(=O)C2)cc1 (stereo not drawn)	10	-11	1	-1	-10	22	x	x
COc1cccc(CNC2CCCCCCC2)c1OC	8	-13	1	-8	-4	11	x	x
